Assay results reported in ChEMBL document CHEMBL1136028, “Design and synthesis of orally bioavailable inhibitors of inducible nitric oxide synthase. Part 1: synthesis and biological evaluation of dihydropyridin-2-imines” (Bioorg Med Chem Lett, 2002).

Experiments:
[1] = target: T1, Nitric oxide synthase 3 (Homo sapiens) (UniProt P29474); assay: Selectivity was evaluated as the rate of the IC50 values for Endothelial Nitric Oxide Synthase and Inducible nitric oxide synthase
T1 sequence (whole entry): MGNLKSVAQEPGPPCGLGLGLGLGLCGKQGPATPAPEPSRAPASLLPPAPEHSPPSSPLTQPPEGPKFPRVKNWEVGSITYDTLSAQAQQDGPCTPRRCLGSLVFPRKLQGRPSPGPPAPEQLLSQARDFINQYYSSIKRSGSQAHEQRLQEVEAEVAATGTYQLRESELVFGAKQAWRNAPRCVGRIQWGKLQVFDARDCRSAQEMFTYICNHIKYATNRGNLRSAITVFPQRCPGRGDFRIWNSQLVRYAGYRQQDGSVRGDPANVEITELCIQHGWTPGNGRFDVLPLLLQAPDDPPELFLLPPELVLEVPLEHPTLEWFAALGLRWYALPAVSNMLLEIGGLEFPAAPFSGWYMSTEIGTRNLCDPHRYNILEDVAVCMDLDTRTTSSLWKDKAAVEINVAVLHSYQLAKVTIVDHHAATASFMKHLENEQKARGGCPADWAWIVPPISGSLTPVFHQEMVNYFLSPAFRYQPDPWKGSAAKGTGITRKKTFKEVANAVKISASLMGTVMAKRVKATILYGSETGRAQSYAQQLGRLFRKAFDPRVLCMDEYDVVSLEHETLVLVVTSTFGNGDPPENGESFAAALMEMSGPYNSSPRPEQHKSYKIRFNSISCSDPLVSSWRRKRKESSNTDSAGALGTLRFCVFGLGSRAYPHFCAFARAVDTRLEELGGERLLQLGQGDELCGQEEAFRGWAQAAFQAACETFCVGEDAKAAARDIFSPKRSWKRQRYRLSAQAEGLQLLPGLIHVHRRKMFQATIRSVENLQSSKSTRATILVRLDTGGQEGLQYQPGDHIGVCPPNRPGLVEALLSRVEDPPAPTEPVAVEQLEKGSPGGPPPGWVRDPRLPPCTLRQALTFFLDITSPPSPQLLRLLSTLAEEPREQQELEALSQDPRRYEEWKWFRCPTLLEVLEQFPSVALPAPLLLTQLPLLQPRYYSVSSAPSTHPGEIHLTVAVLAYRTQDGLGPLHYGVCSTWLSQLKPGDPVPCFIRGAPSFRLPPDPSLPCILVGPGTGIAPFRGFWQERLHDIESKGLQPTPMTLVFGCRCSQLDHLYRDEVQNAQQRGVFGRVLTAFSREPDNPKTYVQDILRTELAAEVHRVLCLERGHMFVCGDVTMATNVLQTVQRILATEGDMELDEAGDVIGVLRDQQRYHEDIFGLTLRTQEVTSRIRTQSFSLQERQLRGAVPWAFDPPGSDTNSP

[2] = target: T2, Nitric oxide synthase, inducible (Homo sapiens, UniProt P35228); assay: Concentration required to inhibit Inducible nitric oxide synthase over expressed in A549 cells; type: cell-based
T2 sequence (P35228 whole entry): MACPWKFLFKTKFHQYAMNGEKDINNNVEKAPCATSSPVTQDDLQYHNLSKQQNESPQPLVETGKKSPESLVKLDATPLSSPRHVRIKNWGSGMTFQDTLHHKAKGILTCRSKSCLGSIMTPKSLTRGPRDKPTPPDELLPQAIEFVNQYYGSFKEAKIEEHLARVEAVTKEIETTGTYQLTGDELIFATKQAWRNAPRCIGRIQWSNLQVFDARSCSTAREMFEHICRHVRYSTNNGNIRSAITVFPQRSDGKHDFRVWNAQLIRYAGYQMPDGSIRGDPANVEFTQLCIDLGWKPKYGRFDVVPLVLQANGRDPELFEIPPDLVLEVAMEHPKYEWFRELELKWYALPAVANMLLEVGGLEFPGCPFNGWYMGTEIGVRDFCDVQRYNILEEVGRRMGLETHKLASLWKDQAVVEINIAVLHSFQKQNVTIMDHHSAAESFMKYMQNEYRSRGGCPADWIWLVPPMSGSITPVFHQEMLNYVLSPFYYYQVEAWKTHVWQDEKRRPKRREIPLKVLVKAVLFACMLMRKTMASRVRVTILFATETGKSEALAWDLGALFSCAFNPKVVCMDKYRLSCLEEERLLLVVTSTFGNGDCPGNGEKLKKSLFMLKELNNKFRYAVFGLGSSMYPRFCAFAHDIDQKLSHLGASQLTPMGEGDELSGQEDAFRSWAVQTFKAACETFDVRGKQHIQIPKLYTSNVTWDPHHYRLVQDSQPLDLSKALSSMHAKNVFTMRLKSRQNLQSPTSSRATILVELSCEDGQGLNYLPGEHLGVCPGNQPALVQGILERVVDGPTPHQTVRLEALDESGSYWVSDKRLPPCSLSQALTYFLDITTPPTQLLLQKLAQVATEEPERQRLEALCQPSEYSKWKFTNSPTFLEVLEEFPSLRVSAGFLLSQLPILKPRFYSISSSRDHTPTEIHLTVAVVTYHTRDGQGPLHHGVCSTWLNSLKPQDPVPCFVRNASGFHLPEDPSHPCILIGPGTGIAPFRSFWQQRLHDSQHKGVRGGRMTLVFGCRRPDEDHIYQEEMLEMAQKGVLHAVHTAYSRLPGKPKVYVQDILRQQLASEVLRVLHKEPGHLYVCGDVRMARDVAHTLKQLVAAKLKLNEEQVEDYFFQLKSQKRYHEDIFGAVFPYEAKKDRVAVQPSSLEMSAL
Procedure, shortened: (§1)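 Human iNOS was induced in A549 cells by LPS plus cytokines (10 ng/mL TNF-a, 5 ng/mL IL-1b, 100 ng/mL interferon-g), then partially purified on 2',5'-ADP-Sepharose. Activity was read as conversion of [14C]-L-arginine to L-citrulline at several inhibitor and L-arginine levels. Ki and mode of inhibition came from Dixon and Lineweaver–Burk plots.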

Nitric oxide synthase 3 = target: T3, Nitric oxide synthase 3 (Homo sapiens, UniProt P29474); assay: Inhibition of human endothelial Nitric Oxide Synthase expressed in Sf-21 cells; set-up: species or system Sf21
T3 sequence (P29474 whole entry): T1 sequence (whole entry)
Procedure, shortened: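 Human eNOS was overexpressed in Sf-21 insect cells by infection with baculovirus carrying heNOS cDNA, then partially purified on 2',5'-ADP-Sepharose. Activity was read as [14C]-L-arginine to L-citrulline conversion at several inhibitor and L-arginine levels. Ki and mode of inhibition came from Dixon and Lineweaver–Burk plots.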

Mus musculus [3] = assay: The dose required for 50% inhibition of NOx accumulation in mice induced by LPS treatment after subcutaneous administration; type: functional; conditions: sc, read-out: ID50 (the source's name)
Mus musculus [4] = assay: Maximum tolerated dose (MTD) at which no death was observed within 24 hr after intravenous administration.; type: functional
Procedure, shortened: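 Normal mice (mouse acute toxicity) given a single intravenous dose of test compound. MTD taken as the maximum dose at which no death was observed within 24 h after injection.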

[5] = target: Nitric oxide synthase (inducible and endothelial) (Homo sapiens) (UniProt P35228+P29474); assay: Selectivity was evaluated as the rate of the IC50 values for heNOS and hiNOS.; type: protein assay
[6] = Ratio of MTD/ID50 for NOx accumulation in mice; type: functional
Procedure, shortened: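 Balb/c mice, 7 weeks old, got LPS 10 mg/kg iv, then test compound or saline sc 3 h later. Plasma was taken from the abdominal aorta at 6 h, and NOx accumulated over 3 h was measured. ID50 is the sc dose halving LPS-induced NOx. MTD is the highest iv dose in normal mice with no death within 24 h. Ratio is MTD/ID50.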

[7] = target: T2, Nitric oxide synthase, inducible; assay: Concentration required to inhibit human Inducible nitric oxide synthase over expressed in A549 cells; type: cell-based; procedure, shortened: as §1
[8] = target: T4, Nitric oxide synthase, inducible (Mus musculus, UniProt P29477); assay: The concentration required for inhibition of Inducible nitric oxide synthase in mouse
T4 sequence (P29477 whole entry): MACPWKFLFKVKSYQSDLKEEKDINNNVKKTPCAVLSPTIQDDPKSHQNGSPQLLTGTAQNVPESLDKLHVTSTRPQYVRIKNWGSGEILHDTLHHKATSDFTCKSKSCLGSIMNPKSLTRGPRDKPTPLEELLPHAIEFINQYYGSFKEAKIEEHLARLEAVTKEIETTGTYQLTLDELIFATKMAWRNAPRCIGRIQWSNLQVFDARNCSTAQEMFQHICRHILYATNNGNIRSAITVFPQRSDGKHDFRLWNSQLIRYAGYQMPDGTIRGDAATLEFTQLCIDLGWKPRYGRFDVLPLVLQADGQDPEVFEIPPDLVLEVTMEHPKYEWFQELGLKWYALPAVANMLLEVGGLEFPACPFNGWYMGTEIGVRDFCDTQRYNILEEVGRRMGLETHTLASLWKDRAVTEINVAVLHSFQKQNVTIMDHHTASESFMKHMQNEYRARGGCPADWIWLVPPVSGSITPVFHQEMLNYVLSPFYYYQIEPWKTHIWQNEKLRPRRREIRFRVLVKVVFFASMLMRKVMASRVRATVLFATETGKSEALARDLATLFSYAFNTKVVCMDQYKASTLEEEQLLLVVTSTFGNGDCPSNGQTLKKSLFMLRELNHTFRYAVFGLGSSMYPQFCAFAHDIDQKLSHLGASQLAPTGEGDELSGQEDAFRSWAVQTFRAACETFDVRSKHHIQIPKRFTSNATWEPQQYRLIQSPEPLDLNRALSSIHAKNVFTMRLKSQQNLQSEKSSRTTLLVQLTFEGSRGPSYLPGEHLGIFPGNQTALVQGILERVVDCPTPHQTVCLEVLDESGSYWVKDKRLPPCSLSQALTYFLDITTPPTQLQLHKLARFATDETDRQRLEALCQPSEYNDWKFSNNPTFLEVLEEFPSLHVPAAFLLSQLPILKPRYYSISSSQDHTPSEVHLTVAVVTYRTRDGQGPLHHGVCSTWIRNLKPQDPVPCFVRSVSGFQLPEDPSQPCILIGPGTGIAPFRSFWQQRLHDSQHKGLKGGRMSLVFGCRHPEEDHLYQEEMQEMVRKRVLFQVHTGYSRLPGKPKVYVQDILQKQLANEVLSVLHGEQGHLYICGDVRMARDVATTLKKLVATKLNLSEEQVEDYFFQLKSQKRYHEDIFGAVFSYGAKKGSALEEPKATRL
Procedure, shortened: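 Enzyme was commercially purchased recombinant mouse iNOS, tested for inhibition by the test compounds.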

| Compound | Ratio [1] | IC50 [2] | IC50 (Nitric oxide synthase 3) | ED50 (Mus musculus [3]) | MTD (Mus musculus [4]) | Ratio [5] | Ratio [6] | IC50 [7] | IC50 [8] |
| --- | --- | --- | --- | --- | --- | --- | --- | --- | --- |
| CC1=CC(N)=NCC1C (centres undefined) | 1 | 510 nM | 520 nM | – | – | – | – | – | – |
| CCCC1CC(C)=CC(N)=N1 (centres undefined) | – | – | 580 nM | 0.36 mg/kg | 5 mg/kg | 9.7 | 14 | 60 nM | 100 nM |
| CC1=CC(N)=N[C@@H]2CCCC[C@H]12 | – | – | 7400 nM | – | – | 5.3 | – | 1400 nM | – |
| CCC1=CC(=N)NCC1 | – | – | 1500 nM | – | – | 1.3 | – | 1200 nM | – |
| CC1=CC(N)=NCC1 | – | – | 230 nM | 0.16 mg/kg | 20 mg/kg | 1.2 | 130 | 200 nM | 22 nM |
| CC1(C)C=CC(N)=NC1 | – | – | 31000 nM | – | – | 11.1 | – | 2800 nM | – |
| C=CCC1CC(C)=CC(N)=N1 (centres undefined) | – | – | – | 0.16 mg/kg | 5 mg/kg | 7.2 | – | – | 25 nM |
| CC1=CCN=C(N)C1 | – | – | 440 nM | – | – | 0.6 | – | 700 nM | – |
| CC1=CC(N)=NCC1(C)C | – | – | 2100 nM | 0.28 mg/kg | 20 mg/kg | 5 | 71 | 420 nM | 100 nM |
| CC1=CC(N)=NC(C)C1 (centres undefined) | 1.3 | 180 nM | 240 nM | – | – | – | – | – | – |
| CC1=CC(N)=N[C@@H]2CCC[C@H]12 | – | – | 510 nM | – | – | 3 | – | 170 nM | – |
| CC1=C(C)C(N)=NCC1 | – | – | 320 nM | – | – | 1 | – | 310 nM | – |
